In brackets after ≈: the same amount, converted by molar mass. Blank lines part the entries; values can stand above or below the compound they belong to.
Columns and labels:
[1] = target: T1, Adenosine receptor A3 (Homo sapiens) (UniProt P0DMS8); assay: Positive allosteric modulator activity in wild type human A3AR opioid receptor stably expressed in human HEK293 cell membrane assessed as increase in CI-IB-MECA induced [35S]GTPGAgammaS binding to receptor at 10 uM preincubated for 1 hrs with CI-IB-MECA further incubated with [35S]GTPGAgammaS for …; assay type: cell membranes; conditions: filed as positive allosteric modulator, time 3.0 hrs
T1 sequence (whole entry): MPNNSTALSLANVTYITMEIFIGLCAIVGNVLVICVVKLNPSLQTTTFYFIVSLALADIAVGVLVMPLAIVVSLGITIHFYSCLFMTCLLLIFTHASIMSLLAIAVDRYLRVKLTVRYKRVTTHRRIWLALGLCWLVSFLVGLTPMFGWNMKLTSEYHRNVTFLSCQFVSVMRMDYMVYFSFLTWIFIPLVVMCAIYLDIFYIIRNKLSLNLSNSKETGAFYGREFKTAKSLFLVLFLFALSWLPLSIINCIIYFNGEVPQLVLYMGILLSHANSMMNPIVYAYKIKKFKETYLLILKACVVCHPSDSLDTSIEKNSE

[2] = human, microsomes, 2 h, 3 µM
[3] = target: Sigma non-opioid intracellular receptor 1 (Homo sapiens, UniProt Q99720); assay: Displacement of [3H]-LSD from human sigma1 receptor expressed in human HEK293T cell membrane incubated for 90 mins by radioligand binding assay
[4] = Permeability across apical to basolateral side in human Caco-2 cells assessed as compound recovery at 10 uM measured upto 120 mins by LC-MS/MS analysis; assay type: ADME, cell-based; conditions: caco-2, 2 h
[5] = mouse, microsomes, 2 h, 3 µM
[6] = Clearance in Wistar rat plasma at 1 mg/kg, po and measured upto 24 hrs; assay type: ADME, organism-based
Procedure, shortened: (§1)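 Fasted male Wistar rats (RccHan:WIST), 6–10 weeks old at acclimation, three per group. Dosing was 0.5 mg/kg i.v. in DMSO:20% HPBCD (10:90), or 1, 3 and 10 mg/kg by oral gavage in DMSO:Kolliphor EL:PBS (15:15:70). Jugular blood was taken at 0.083–24 h (stated for i.v.) into heparin, and plasma was frozen at −70 °C. Parameters came from non-compartmental analysis.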

[7] = Stability in human plasma assessed as half life and measured after 120 mins by LC-MS/MS analysis; conditions: 2 h
[8] = Aqueous solubility of compound at pH 7.4 by PDA spectrophotometric analysis; conditions: buffer
[9] = Clearance in Wistar rat plasma at 3 mg/kg, po and measured upto 24 hrs; assay type: ADME, organism-based
Procedure, shortened: as §1

[10] = Microsomal stability in human liver microsomes assessed as parent compound remaining at 3 uM incubated for 120 mins by LC-MS/MS analysis; conditions: 2 h
[11] = MRT in Wistar rat at 1 mg/kg, po and measured upto 24 hrs; assay type: ADME, organism-based; conditions: plasma, 3 mg/kg, in the assay text read “3 mg/kg” for “1 mg/kg”
Procedure, shortened: as §1

[12] = Stability of the compound in simulated intestinal fluid at pH 6 to 8 assessed as compound remaining at 120 mins by LC-MS/MS analysis; conditions: simulated gi fluid, pH 6, 2 h
[13] = Stability in mouse plasma assessed as compound remaining and measured after 120 mins by LC-MS/MS analysis; conditions: 2 h
[14] = Half life in Wistar rat at 3 mg/kg, po and measured upto 24 hrs; conditions: in vivo
[15] = Stability in human plasma assessed as compound remaining and measured after 120 mins by LC-MS/MS analysis; conditions: 2 h
[16] = Half life in Wistar rat at 10 mg/kg, po and measured upto 24 hrs; conditions: in vivo
[17] = Microsomal stability in mouse liver microsomes assessed as parent compound remaining at 3 uM incubated for 120 mins by LC-MS/MS analysis; conditions: 2 h
[18] = target: Cytochrome P450 1A2 (Homo sapiens) (UniProt P05177)
[19] = Permeability across basolateral to apical side in human Caco-2 cells assessed as compound recovery at 10 uM measured upto 120 mins by LC-MS/MS analysis; assay type: ADME, cell-based; conditions: caco-2, 2 h
[20] = Protein binding in rat plasma assessed as bound fraction at 10 uM and measured for 5 hrs by LC-MS/MS based dialysis analysis
[21] = Clearance in Wistar rat plasma at 10 mg/kg, po and measured upto 24 hrs; assay type: ADME, organism-based
Procedure, shortened: as §1

[22] = simulated gi fluid, pH 6, 2 h
[23] = in vivo; conditions: Wistar, rat, po, 10 mg/kg
[24] = Stability in rat plasma assessed as compound remaining and measured after 120 mins by LC-MS/MS analysis; conditions: 2 h
[25] = Clearance in Wistar rat assessed as parent compound remaining at 3 mg/kg, po and measured upto 24 hrs; assay type: ADME, organism-based; conditions: in vivo
Procedure, shortened: as §1

[26] = Microsomal stability in rat liver microsomes assessed as parent compound remaining at 3 uM incubated for 120 mins by LC-MS/MS analysis; conditions: 2 h
[27] = Tmax in Wistar rat plasma at 1 to 10 mg/kg, po and measured after 2 hrs; assay type: ADME, organism-based; conditions: dose 1-10 mg/kg
Procedure, shortened: as §1

[28] = Stability in mouse plasma assessed as half life and measured after 120 mins by LC-MS/MS analysis; conditions: 2 h
[29] = in vivo; conditions: Wistar, rat, po, 3 mg/kg
[30] = target: Voltage-gated inwardly rectifying potassium channel KCNH2 (Homo sapiens, UniProt Q12809); assay: Inhibition of human ERG stably transfected in HEK293 cells incubated for 2 hrs by TAMRA fluorescence polarization assay
[31] = target: T2, Cytochrome P450 1A2 (Homo sapiens, UniProt P05177); assay: Inhibition of CYP1A2 in human liver Microsome using phenacetin as substrate in presence of NADPH by LC-MS/MS analysis
T2 sequence (P05177 whole entry): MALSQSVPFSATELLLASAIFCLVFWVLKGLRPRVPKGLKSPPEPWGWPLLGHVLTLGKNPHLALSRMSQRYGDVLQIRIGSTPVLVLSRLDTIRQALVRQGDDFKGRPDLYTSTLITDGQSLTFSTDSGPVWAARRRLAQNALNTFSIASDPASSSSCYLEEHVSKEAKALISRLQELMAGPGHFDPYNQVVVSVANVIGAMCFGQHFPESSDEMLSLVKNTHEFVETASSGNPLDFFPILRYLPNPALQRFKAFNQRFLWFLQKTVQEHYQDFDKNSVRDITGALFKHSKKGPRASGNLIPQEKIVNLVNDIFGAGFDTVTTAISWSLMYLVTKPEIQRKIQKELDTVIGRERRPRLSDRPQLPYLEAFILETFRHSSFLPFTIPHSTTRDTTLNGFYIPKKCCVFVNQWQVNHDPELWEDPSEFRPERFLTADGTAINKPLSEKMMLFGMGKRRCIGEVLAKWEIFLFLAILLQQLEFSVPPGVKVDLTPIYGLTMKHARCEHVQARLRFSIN

[32] = simulated gi fluid, pH 1, 2 h
[33] = Stability in rat plasma assessed as half life and measured after 120 mins by LC-MS/MS analysis; conditions: 2 h
[34] = Cmax in Wistar rat plasma at 10 mg/kg, po and measured after 2 hrs; assay type: ADME, organism-based; design: time 2 hrs, dose 10 mg/kg, route po; conditions: in vivo
Procedure, shortened: as §1

[35] = Half life in Wistar rat at 0.5 mg/kg, iv and measured upto 24 hrs; assay type: ADME, organism-based; conditions: in vivo
Procedure, shortened: as §1

[36] = Stability of the compound in simulated gastric fluid at pH 1 to 2 assessed as compound remaining at 120 mins by LC-MS/MS analysis; conditions: simulated gi fluid, pH 1, 2 h
[37] = rat, microsomes, 2 h, 3 µM
[38] = target: Sigma intracellular receptor 2 (Homo sapiens, UniProt Q5BJF2); assay: Displacement of [3H]-DTG from human sigma2 receptor expressed in human HEK293T cell membrane incubated for 90 mins by radioligand binding assay
[39] = target: Cytochrome P450 1A2 (Homo sapiens) (UniProt P05177); remark: listed apart in the source
[40] = target: T3, Adenosine receptor A3 (Homo sapiens, UniProt P0DMS8)
T3 sequence (P0DMS8 whole entry): T1 sequence (whole entry)

[41] = target: Translocator protein (Homo sapiens, UniProt P30536); assay: Inhibition of human TPSO receptor expressed in human HEK293T cell membrane incubated for 90 mins by radioligand binding assay
[42] = target: 5-hydroxytryptamine receptor 2B (Homo sapiens, UniProt P41595); assay: Displacement of [3H]-LSD from human 5HT2B expressed in human HEK293 cell membrane incubated for 90 mins by radioligand binding assay; assay type: cell membranes
Procedure, shortened: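 Off-target panel run by the NIMH PDSP. Each derivative was first screened at 10 μM in radioligand binding.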

[43] = target: D(3) dopamine receptor (Homo sapiens, UniProt P35462); assay: Displacement of [3H]-N-methylspiperone from human D3 receptor expressed in human HEK293T cell membrane incubated for 90 mins by radioligand binding assay
[44] = Protein binding in human plasma assessed as bound fraction at 10 uM and measured for 5 hrs by LC-MS/MS based dialysis analysis
[45] = Protein binding in mouse plasma assessed as bound fraction at 10 uM and measured for 5 hrs by LC-MS/MS based dialysis analysis
[46] = target: Cytochrome P450 2D6 (Homo sapiens, UniProt P10635); assay: Inhibition of CYP2D6 in human liver Microsome using dextromethorphan as substrate in presence of NADPH by LC-MS/MS analysis
[47] = Inhibition of CYP2C9 in mouse liver Microsome using phenacetin as substrate in presence of NADPH by LC-MS/MS analysis
[48] = Inhibition of CYP2C9 in rat liver Microsome using phenacetin as substrate in presence of NADPH by LC-MS/MS analysis
[49] = target: Sodium-dependent dopamine transporter (Homo sapiens, UniProt Q01959); assay: Displacement of [3H]-Win35428 from human DAT receptor expressed in human HEK293T cell membrane incubated for 90 mins by radioligand binding assay
[50] = target: Mu-type opioid receptor (Homo sapiens, UniProt P35372); assay: Displacement of [3H]-DAMGO from human MOR receptor expressed in human HEK293 cell membrane incubated for 90 mins by radioligand binding assay
Chain of Mu-type opioid receptor (P35372 whole entry): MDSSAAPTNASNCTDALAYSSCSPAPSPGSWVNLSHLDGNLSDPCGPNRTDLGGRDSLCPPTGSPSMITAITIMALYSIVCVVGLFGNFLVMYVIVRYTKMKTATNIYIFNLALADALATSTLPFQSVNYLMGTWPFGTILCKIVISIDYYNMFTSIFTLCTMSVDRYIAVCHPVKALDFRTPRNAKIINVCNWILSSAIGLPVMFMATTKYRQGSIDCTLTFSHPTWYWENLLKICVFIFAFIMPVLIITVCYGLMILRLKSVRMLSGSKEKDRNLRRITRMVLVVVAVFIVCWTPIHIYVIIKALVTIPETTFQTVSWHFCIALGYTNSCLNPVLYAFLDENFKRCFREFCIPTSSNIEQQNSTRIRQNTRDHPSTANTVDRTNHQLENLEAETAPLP

Chain of Sigma intracellular receptor 2 (Q5BJF2 whole entry): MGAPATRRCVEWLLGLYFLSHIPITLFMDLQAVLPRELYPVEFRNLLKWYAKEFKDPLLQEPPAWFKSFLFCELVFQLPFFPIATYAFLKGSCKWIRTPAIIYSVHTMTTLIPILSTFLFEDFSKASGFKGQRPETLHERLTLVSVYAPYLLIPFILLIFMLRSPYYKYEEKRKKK
Chain of Sigma non-opioid intracellular receptor 1 (Q99720 whole entry): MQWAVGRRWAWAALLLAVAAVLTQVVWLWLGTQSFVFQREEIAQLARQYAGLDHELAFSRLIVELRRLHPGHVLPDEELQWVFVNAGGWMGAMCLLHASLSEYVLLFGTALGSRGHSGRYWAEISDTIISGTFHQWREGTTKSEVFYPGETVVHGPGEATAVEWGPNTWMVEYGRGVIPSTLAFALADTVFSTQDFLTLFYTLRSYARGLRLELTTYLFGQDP
Chain of D(3) dopamine receptor (P35462 whole entry): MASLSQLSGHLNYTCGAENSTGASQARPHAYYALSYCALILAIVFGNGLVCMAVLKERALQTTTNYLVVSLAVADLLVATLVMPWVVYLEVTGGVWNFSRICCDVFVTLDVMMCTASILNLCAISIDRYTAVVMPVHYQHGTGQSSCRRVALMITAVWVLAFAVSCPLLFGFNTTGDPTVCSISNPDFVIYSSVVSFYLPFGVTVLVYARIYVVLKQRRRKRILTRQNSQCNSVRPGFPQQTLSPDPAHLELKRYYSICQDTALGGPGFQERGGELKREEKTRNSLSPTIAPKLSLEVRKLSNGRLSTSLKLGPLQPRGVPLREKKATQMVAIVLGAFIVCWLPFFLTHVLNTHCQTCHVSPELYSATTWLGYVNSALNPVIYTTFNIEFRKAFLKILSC
Chain of Translocator protein (P30536 whole entry): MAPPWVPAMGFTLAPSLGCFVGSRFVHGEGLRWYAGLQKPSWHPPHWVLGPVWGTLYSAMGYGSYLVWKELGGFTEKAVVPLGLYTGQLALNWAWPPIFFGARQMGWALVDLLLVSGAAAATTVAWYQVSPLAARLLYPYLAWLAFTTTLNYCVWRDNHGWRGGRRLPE
Chain of Cytochrome P450 2D6 (P10635 whole entry): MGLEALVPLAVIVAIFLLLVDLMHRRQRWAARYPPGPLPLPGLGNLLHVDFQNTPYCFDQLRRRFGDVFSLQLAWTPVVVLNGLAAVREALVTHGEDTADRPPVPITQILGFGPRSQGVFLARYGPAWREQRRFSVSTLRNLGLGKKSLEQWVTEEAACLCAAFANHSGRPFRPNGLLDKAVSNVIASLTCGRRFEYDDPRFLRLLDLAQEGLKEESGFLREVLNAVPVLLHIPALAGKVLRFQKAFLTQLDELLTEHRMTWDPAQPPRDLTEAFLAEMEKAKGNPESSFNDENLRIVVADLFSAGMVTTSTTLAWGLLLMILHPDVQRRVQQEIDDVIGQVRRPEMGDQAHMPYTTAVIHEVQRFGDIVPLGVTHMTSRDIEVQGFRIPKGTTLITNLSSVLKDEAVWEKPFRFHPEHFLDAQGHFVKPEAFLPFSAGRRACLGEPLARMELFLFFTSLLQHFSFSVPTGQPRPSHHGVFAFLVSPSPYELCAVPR
Chain of Voltage-gated inwardly rectifying potassium channel KCNH2 (Q12809 whole entry): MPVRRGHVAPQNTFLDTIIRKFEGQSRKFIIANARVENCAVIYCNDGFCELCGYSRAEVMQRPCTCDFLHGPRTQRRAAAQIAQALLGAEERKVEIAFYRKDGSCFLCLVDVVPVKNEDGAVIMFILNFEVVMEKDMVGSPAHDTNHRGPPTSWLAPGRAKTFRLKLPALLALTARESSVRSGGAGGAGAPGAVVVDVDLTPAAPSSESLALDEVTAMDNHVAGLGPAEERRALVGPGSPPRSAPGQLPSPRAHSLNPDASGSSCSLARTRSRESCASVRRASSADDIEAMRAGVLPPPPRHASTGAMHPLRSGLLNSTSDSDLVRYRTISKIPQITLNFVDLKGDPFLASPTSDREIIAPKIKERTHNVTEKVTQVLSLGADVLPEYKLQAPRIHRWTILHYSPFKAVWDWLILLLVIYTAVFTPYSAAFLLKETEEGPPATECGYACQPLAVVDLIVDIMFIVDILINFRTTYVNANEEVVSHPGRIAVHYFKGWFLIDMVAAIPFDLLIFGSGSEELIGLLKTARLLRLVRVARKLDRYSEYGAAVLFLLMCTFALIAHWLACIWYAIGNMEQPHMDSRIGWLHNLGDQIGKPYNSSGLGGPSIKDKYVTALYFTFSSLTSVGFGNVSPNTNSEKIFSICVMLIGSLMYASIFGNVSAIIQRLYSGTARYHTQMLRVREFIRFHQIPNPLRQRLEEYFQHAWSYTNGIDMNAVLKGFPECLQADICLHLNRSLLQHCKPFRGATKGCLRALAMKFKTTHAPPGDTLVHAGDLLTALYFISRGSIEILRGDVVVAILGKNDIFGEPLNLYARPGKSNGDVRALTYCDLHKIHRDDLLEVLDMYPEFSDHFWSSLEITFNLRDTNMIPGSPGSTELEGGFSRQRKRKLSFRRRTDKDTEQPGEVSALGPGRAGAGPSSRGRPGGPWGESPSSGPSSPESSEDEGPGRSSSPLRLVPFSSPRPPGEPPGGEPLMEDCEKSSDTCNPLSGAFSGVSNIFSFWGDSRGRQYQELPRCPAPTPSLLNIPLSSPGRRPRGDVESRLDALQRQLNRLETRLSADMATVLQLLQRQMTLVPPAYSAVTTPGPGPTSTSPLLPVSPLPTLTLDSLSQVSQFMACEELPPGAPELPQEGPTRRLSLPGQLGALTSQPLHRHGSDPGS
Chain of 5-hydroxytryptamine receptor 2B (P41595 whole entry): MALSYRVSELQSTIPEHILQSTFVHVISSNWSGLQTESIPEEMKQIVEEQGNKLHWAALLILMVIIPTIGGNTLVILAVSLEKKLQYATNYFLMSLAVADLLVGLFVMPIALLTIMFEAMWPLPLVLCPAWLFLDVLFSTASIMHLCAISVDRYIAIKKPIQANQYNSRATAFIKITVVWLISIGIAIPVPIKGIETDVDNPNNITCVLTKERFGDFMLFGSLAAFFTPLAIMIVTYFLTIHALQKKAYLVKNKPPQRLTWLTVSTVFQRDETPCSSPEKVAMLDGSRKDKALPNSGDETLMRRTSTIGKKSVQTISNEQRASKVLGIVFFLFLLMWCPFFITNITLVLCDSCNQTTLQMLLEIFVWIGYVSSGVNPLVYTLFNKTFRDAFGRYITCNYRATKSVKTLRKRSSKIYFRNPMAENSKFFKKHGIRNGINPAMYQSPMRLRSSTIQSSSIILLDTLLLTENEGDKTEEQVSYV
Chain of Sodium-dependent dopamine transporter (Q01959 whole entry): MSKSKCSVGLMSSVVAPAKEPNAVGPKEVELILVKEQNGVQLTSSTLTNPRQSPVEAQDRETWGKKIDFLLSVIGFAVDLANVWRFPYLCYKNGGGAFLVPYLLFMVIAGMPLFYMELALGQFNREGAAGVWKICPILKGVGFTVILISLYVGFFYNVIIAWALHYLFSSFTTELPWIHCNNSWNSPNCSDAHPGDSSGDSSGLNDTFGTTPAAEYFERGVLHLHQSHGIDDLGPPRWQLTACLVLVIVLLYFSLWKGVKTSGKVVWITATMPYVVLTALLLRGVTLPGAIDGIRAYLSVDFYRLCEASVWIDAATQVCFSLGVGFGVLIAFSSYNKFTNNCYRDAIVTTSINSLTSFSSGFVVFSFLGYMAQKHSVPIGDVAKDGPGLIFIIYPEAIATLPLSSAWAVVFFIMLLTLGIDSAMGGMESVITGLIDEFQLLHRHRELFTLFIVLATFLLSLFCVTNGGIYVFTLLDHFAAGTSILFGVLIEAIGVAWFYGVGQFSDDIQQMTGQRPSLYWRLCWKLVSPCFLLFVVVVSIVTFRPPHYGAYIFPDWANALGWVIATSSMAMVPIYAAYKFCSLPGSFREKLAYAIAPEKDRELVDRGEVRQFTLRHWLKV

Compound: Clc1ccc(Nc2nc3ccccc3c3[nH]c(C4CC5C=CC4CC5)nc23)cc1Cl (racemic)
Activity [1]: 100%

Compound: Clc1ccc(Nc2nc3ccccc3c3[nH]c(C4CCC=CCC4)nc23)cc1Cl
t1/2 [2]: 200 min
Ki [3]: 4.64 µM
permeability [4]: 48.1%
t1/2 [5]: 194 min
CL/F [6]: 7.45 mL/min/kg
t1/2 [7]: 159 min
solubility [8]: 0.39 µg/mL (≈ 0.921 µM)
CL/F [9]: 26.3 mL/min/kg
Stability [10]: 81.2%
MRT [11]: 3.98 h
Stability [12]: 100%
Stability [13]: 83.5%
t1/2 [14]: 1.29 h
Stability [15]: 69.7%
t1/2 [16]: 2.6 h
Stability [17]: 76.4%
IC50 [18]: 6.99 µM
permeability [19]: 78%
PPB [20]: 99.1%
CL/F [21]: 16.2 mL/min/kg
t1/2 [22]: 573 min
bioavailability at 24 h [23]: 47.5%
Stability [24]: 88.7%
remaining at 24 h [25]: 50%
Stability [26]: 52.1%
Tmax [27]: 2 h
t1/2 [28]: 695 min
bioavailability at 24 h [29]: 28.7%
IC50 [30]: 6.06 µM
IC50 [31]: 6.99 µM
t1/2 [32]: 204 min
t1/2 [33]: 580 min
Cmax [34]: 1780 ng/mL
t1/2 [35]: 2.38 h
Stability [36]: 69.1%
t1/2 [37]: 70 min
Ki [38]: 575 nM
IC50 [39]: 6.99 µM

Compound: Clc1ccc(Nc2nc3ccccc3c3[nH]c(C4CCCCC4)nc23)cc1Cl
Ki [40]: 2000 nM

Compound: CCN(CC)CCOC(=O)c1ccc(N)cc1 [PROCAINE]
Stability [13]: 0%
Stability [15]: 0%
t1/2 [28]: 0.11 min

Compound: CCCC(CCC)c1nc2c(Nc3ccc(I)cc3)nc3ccccc3c2[nH]1
Ki [41]: 123 nM
Ki [38]: 891 nM

Compound: CCCC(CCC)c1nc2c(Nc3ccc(Cl)c(Cl)c3)nc3ccccc3c2[nH]1
Ki [3]: 1.48 µM
Ki [42]: 1360 nM
Ki [38]: 1360 nM

t1/2 [32]: 15.3 min
Stability [36]: 0%
Compound: COc1ccc2[nH]c([S+]([O-])Cc3ncc(C)c(OC)c3C)nc2c1 (stereo unspecified) [OMEPRAZOLE]

Compound: Clc1ccc(Nc2nc3ccccc3c3[nH]c(C4CCCCCCCC4)nc23)cc1Cl
Ki [3]: 5.15 µM
Ki [38]: 907 nM

Compound: Clc1ccc(Nc2nc3ccccc3c3[nH]c(C4CCCCCCCCCCC4)nc23)cc1Cl
Ki [43]: 7.63 µM

Stability [24]: 83.9%
Compound: COc1ccc([C@@H]2Sc3ccccc3N(CCN(C)C)C(=O)[C@@H]2OC(C)=O)cc1 [DILTIAZEM]

Compound: CC(=O)CC(c1ccccc1)c1c(O)c2ccccc2oc1=O (stereo unspecified) [WARFARIN]
PPB [44]: 96.3%
PPB [45]: 83.6%

Compound: Ic1ccc(Nc2nc3ccccc3c3[nH]c(C4CCCCC4)nc23)cc1
Ki [43]: 0.846 µM

Compound: Clc1ccc(COC(Cn2ccnc2)c2ccc(Cl)cc2Cl)c(Cl)c1 (stereo unspecified) [MICONAZOLE]
IC50 [46]: 1640 nM
IC50 [47]: 38 µM
IC50 [48]: 38 µM
IC50 [18]: 4.55 µM
IC50 [31]: 4.55 µM
IC50 [39]: 4.55 µM

Compound: Clc1ccc(Nc2nc3ccccc3c3[nH]c([C@@H]4C[C@@H]5CCC[C@@H](C5)C4)nc23)cc1Cl
Ki [49]: 467 nM
Ki [50]: 7.22 µM

Compound: Clc1ccc(Nc2nc3ccccc3c3[nH]c(C4CCCCCCCCCC4)nc23)cc1Cl
Ki [43]: 5.28 µM

From ChEMBL document CHEMBL5096242, “Structure-Activity Studies of 1H-Imidazo[4,5-c]quinolin-4-amine Derivatives as A3 Adenosine Receptor Positive Allosteric Modulators” (J Med Chem, 2022)
